Data: ChEMBL document CHEMBL1149713, “1,2,4-benzothiadiazine linked pyrrolo[2,1-c][1,4]benzodiazepine conjugates: synthesis, DNA-binding affinity and cytotoxicity” (Bioorg Med Chem Lett, 2007)

Key:
[1] = Cytotoxicity against human DWD cells; type: functional, cell-based
Method in brief: (§1)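 Sulforhodamine B (SRB) assay in human cancer cell lines: lung (A549, Hop62), breast (Zr-75-1), oral (DWD, KB, Gurav), prostate (PC3). IC50 in µM, mean of three determinations. Adriamycin as reference. Where IC50 was not reached within the concentrations tested, no value is given.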

ZR-75-1 = test: Cytotoxicity against human Zr75-1 cells; type: functional, cell-based; method in brief: as §1
KB = test: Cytotoxicity against human KB cells; type: functional, cell-based; method in brief: as §1
PC-3 = test: Cytotoxicity against human PC3 cells; type: functional, cell-based; method in brief: as §1
[2] = Cytotoxicity against human Gurav cells; type: functional, cell-based; method in brief: as §1
HOP-62 = test: Cytotoxicity against human Hop62 cells; type: functional, cell-based; method in brief: as §1
A549 = test: Cytotoxicity against human A549 cells; type: functional, cell-based; method in brief: as §1
DNA [3] = test: Binding affinity to calf thymus DNA at 20 uM after 36 hrs by thermal denaturation assay; type: nucleic-acid assay; conditions: Bos taurus
DNA [4] = test: Binding affinity to calf thymus DNA at 20 uM after 18 hrs by thermal denaturation assay; type: nucleic-acid assay; conditions: Bos taurus

ΔTm (DNA [3])	ΔTm (DNA [4])	SMILES	IC50 [1]	IC50 (ZR-75-1)	IC50 (KB)	IC50 (PC-3)	IC50 [2]	IC50 (HOP-62)	IC50 (A549)
		COc1cccc2c1C(=O)c1c(O)c3c(c(O)c1C2=O)C[C@@](O)(C(=O)CO)C[C@@H]3O[C@H]1C[C@H](N)[C@H](O)[C@H](C)O1 [DOXORUBICIN]	24.9 µM	2.32 µM	0.17 µM	2.26 µM			
6.7 °C	6.4 °C	COc1cc2c(cc1OCCCCCN1CCN(C3=NS(=O)(=O)c4ccccc4N3C(C)C)CC1)N=C[C@@H]1CCCN1C2=O	27.7 µM	0.12 µM	2.43 µM	27.8 µM	26.5 µM	27.9 µM	30.3 µM
4.1 °C	4.1 °C	COc1cc2c(cc1OCCCCN1CCN(C3=NS(=O)(=O)c4ccccc4N3c3ccccc3)CC1)N=C[C@@H]1CCCN1C2=O		0.15 µM	29.4 µM	357 µM		369 µM	
4.3 °C	4.2 °C	COc1cc2c(cc1OCCCCN1CCN(C3=NS(=O)(=O)c4ccccc4N3C(C)C)CC1)N=C[C@@H]1CCCN1C2=O		2.24 µM	26.1 µM			343 µM	
4.6 °C	4.4 °C	COc1cc2c(cc1OCCCCCN1CCN(C3=NS(=O)(=O)c4ccccc4N3c3ccccc3)CC1)N=C[C@@H]1CCCN1C2=O			2.3 µM	2.35 µM	356 µM		30.2 µM

SMILES	ΔTm (DNA [3])	ΔTm (DNA [4])	IC50 [1]	IC50 (ZR-75-1)	IC50 (KB)	IC50 (PC-3)	IC50 [2]	IC50 (HOP-62)	IC50 (A549)
COc1cc2c(cc1O)N=C[C@@H]1CCCN1C2=O	0.7 °C	0.7 °C							
